Source: ChEMBL document CHEMBL1129587, “(Carboxyalkyl)benzyl propargyl ethers as selective inhibitors of leukocyte-type 12-lipoxygenases” (J Med Chem, 1996)

Biological target: T1, Arachidonate 12-lipoxygenase (Sus scrofa, UniProt P16469)
T1 sequence (P16469 whole entry): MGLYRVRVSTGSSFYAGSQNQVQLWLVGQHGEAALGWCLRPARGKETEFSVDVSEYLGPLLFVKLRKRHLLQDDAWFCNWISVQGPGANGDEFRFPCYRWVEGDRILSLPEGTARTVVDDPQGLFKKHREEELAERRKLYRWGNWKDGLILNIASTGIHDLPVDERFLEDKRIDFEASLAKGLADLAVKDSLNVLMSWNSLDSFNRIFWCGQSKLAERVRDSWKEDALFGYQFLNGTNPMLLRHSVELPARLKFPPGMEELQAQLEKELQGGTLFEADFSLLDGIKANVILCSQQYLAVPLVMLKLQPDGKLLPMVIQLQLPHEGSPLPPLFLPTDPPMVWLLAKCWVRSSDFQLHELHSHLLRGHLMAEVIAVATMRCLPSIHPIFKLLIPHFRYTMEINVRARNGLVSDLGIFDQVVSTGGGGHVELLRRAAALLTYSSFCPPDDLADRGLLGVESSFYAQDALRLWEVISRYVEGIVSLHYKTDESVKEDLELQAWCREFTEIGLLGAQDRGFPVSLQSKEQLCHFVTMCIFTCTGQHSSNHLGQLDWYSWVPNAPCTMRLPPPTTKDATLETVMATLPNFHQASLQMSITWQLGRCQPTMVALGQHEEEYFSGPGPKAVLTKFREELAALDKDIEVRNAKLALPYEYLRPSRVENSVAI
Experiment: Inhibitory activity against conversion of [1-14C]arachidonic acid to 12-HPETE and its reduction product 12-HETE by porcine leukocyte type 12-lipoxygenase
Outline: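 Porcine leukocyte cytosol (75 μg/mL) in 100 mM HEPES, 2 mM CaCl2, 1 mM MgCl2, pH 8.0. Inhibitor added in DMSO and preincubated with enzyme 5 min at 37 °C. [1-14C]arachidonic acid then added (5 μM final) and reacted 15 min. Mixture acidified, products extracted and separated by TLC, and 12-HETE conversion measured by radioactivity scanning. Incubations run in triplicate; IC50 determined from concentration series.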

| IC50 | Compound |
| --- | --- |
| 0.06 µM | CCCCCCCCCCC#CCOCc1ccc(C(=O)O)cc1 |
| > 10 µM | CCCCCCCCC#CCSCc1cccc(CCC(=O)O)c1 |
| 0.05 µM | CCCCCCCCCCC#CCOCc1ccc(CC(=O)O)cc1 |
| > 10 µM | CCCCCCCCCCCCCCC#CCOCc1ccc(CCC(=O)O)cc1 |
| 0.04 µM | CCCCCCCCCC/C=C/COCc1ccc(CCC(=O)O)cc1 |
| 5 µM | O=C(O)CCc1ccc(COCC#CCCCCc2ccccc2)cc1 |
| > 10 µM | CCCCCCCCCCCCCOCc1ccc(CCC(=O)O)cc1 |
| > 10 µM | CCCCCC#CCCOCc1cccc(CCC(=O)O)c1 |
| 0.32 µM | CCCCCCCCCCC#CCOCc1cccc(CCC(=O)O)c1 |
| 2.5 µM | CCCCCCCCCC/C=C\COCc1ccc(CCC(=O)O)cc1 |
| > 10 µM | CCCCCCC#CCOCc1cccc(CCC(=O)O)c1 |
| > 10 µM | CCCCCCCCCCC#CCOCc1ccc(CCCC(=O)O)cc1 |
| 10 µM | CCCCCCCCC#CCOCc1cccc(CCC(=O)O)c1 |
| 6 µM | CCCCCCCC#CCOCc1ccc(C(=O)O)cc1 |
| > 10 µM | CCCCCCCCCCCCCCC#CCOCc1ccc(C(=O)O)cc1 |
